According to publication PMC12339990 (Scientific Reports, 2025):
“Also recorded” adds a separate entry of the source.

B1: PNA: Peanut agglutinin, digoxigenin labeled (protein, UniProt P02872 24-273, looked up)
Galactose-binding lectin: AETVSFNFNSFSEGNPAINFQGDVTVLSNGNIQLTNLNKVNSVGRVLYAMPVRIWSSATGNVASFLTSFSFEMKDIKDYDPADGIIFFIAPEDTQIPAGSIGGGTLGVSDTKGAGHFVGVEFDTYSNSEYNDPPTDHVGIDVNSVDSVKTVPWNSVSGAVVKVTVIYDSSTKTLSVAVTNDNGDITTIAQVVDLKAKLPERVKFGFSASGSLGGRQIHLIRSWSFTSTLITTTRRSIDNNEKKIMNMASA
modifications: digoxigenin label

Legend:
Parameters in all cases: species or system Syrian hamsters (Mesocricetus auratus)
recombinant MSP (rMSP) = target: T1, recombinant MSP (rMSP) (Mesocricetus auratus, UniProt Q9QXU1); assay: Fluorescence ligand binding / competitive displacement of probe 1-AMA from rMSP; conditions: for binding / competitor activity with rMSP in fluorescent-probe assay (in words): probe 1-AMA
T1 sequence (Q9QXU1 16-172): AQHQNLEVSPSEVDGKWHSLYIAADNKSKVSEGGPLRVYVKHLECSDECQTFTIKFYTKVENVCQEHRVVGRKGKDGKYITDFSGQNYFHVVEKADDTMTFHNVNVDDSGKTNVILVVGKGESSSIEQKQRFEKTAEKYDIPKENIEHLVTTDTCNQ
Summary of the method: (§1)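 rMSP was expressed in E. coli BL21(DE3) with 1 mM IPTG and purified by Ni-NTA and Sephadex G-75. Assays used 2 µM protein in 20 mM Tris-HCl pH 7.4 at 25 °C, excitation 295 nm, emission read at 485 nm. For Kd, 1-AMA (1 mM methanol stock) was titrated and fitted against free probe, assuming 1:1 binding and fully active protein. Competitors (0.25–40 µM) displaced 2 µM probe. IC50 was taken at half-maximal fluorescence; Ki = IC50/(1+[L]/Kd).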

recombinant FLP (rFLP) = target: T2, recombinant FLP (rFLP) (Mesocricetus auratus, UniProt Q99MG7); assay: Fluorescence ligand binding / competitive displacement of probe 1-NPN from rFLP; conditions: for binding / competitor activity with rFLP in fluorescent-probe assay (in words): probe 1-NPN
T2 sequence (Q99MG7 17-172): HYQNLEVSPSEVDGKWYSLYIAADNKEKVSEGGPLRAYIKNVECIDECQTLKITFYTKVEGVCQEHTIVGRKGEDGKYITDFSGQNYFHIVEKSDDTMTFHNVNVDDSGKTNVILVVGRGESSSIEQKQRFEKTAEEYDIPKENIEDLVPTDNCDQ
Summary of the method: as §1, with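 “rFLP” for “rMSP”, “425” for “485”, “1-NPN” for “1-AMA”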

rMSP = target: T3, rMSP (Mesocricetus auratus, UniProt Q9QXU1); assay: IBMP binding detected by GC-MS of protein peak after gel-filtration; conditions: ~7.2 mM IBMP, ~200 µM protein, 25 °C 1 h, Sephadex-G-25, DCM extract
T3 sequence (Q9QXU1 16-172): T1 sequence (Q9QXU1 16-172)
Summary of the method: (§2)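 The protein–IBMP mix was incubated on a rotary shaker, with chymotrypsin as negative control. After G-25 elution, fractions of the first OD280 peak were mixed with dichloromethane, vortexed and held overnight at −20 °C. The lower organic phase was analyzed by GC-MS: 2 µl splitless, helium 1 ml/min, oven 50→300 °C stepwise, 70 eV ionization, total ion current mode.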

[1] = target: T4, nMSP (mixture of three natural MSP forms) (Mesocricetus auratus, UniProt Q9QXU1); assay: as above; conditions: ~7.2 mM IBMP, ~200 µM protein, 25 °C 1 h, Sephadex-G-25, DCM extract
T4 sequence (Q9QXU1 16-172): T1 sequence (Q9QXU1 16-172)
Summary of the method: as §2

rFLP = target: T5, rFLP (Mesocricetus auratus, UniProt Q99MG7); assay: as above; conditions: ~7.2 mM IBMP, ~200 µM protein, 25 °C 1 h, Sephadex-G-25, DCM extract
T5 sequence (Q99MG7 17-172): T2 sequence (Q99MG7 17-172)
Summary of the method: as §2

24 kDa MSP = target: T6, 24 kDa MSP (Mesocricetus auratus, UniProt Q9QXU1); assay: Lectin binding
T6 sequence (Q9QXU1 16-172): T1 sequence (Q9QXU1 16-172)
Summary of the method: (§3)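 Natural MSP, a mixture of three forms purified from adult male submandibular gland, was tested with a digoxigenin-labelled lectin kit (GNA, SNA, MAA, DSA, PNA). It was also passed through Con A, WGA and jacalin affinity columns. Unbound fractions and fractions eluted with lectin-specific sugars were checked for MSP forms by SDS-PAGE.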

30 kDa MSP = target: T7, 30 kDa MSP (Mesocricetus auratus, UniProt Q9QXU1); assay: Lectin binding
T7 sequence (Q9QXU1 16-172): T1 sequence (Q9QXU1 16-172)
Summary of the method: as §3

Molecule | binding / competitor activity with rMSP in fluorescent-probe assay (in words) (recombinant MSP (rMSP)) | binding / competitor activity with rFLP in fluorescent-probe assay (in words) (recombinant FLP (rFLP)) | other results
C[C@]12CC[C@H]3[C@@H](CCC4=CC(=O)CC[C@@]43C)[C@@H]1CC[C@@H]2O [testosterone] | extremely weak competitors | extremely weak competitors | –
CCCCCCCCCCCCCC(=O)O [myristic] | no competitor activity | no competitor activity | –
C=CC(O)CCCCC (centres unmarked) [1-octen-3-ol] | no competitor activity | no competitor activity | –
O=C(O)c1cc(O)ccc1O [2,5-dihrodoxy benzoic acid] | no competitor activity | no competitor activity | –
CCCCCCCCCCCCCCCCCC(=O)O [stearic] | no competitor activity | no competitor activity | –
COc1nccnc1CC(C)C [IBMP, 2-isobutyl-3-methoxypyrazine] | high affinity | high affinity | IBMP found by GC-MS in protein peak fraction (binding to rMSP) (rMSP): specific binding; also recorded: retain and specifically carry (i.e. bind) detectable levels; IBMP found by GC-MS in protein peak fraction (binding to nMSP) [1]: specific binding; also recorded: retain and specifically carry (i.e. bind) detectable levels; IBMP found by GC-MS in protein peak fraction (binding to rFLP) (rFLP): specific binding; also recorded: retain and specifically carry (i.e. bind) detectable levels
CCCCCCCC/C=C\CCCCCCCC(=O)O [oleic] | no competitor activity | no competitor activity | –
CC(=O)N(O)CCCCCNC(=O)CCC(=O)N(O)CCCCCNC(=O)CCC(=O)N(O)CCCCCN [deferoxamine] | no competitor activity | no competitor activity | –
CC(=O)[C@H]1CC[C@H]2[C@@H]3CCC4=CC(=O)CC[C@]4(C)[C@H]3CC[C@]12C [progesterone] | extremely weak competitors | extremely weak competitors | –
CCCCCCCCCCCCCCCC(=O)O [palmitic] | no competitor activity | no competitor activity | –
c1ccc(Nc2cccc3ccccc23)cc1 [1-NPN, N-phenyl-1-naphthylamine] | – | strong affinity | Kd (recombinant FLP (rFLP)): ~1380 nM
C[C@]12CC[C@@H]3c4ccc(O)cc4CC[C@H]3[C@@H]1CC[C@@H]2O [17β-estradiol] | extremely weak competitors | extremely weak competitors | –
Nc1cccc2cc3ccccc3cc12 [1-AMA, 1-aminoanthracene] | strong affinity | – | Kd (recombinant MSP (rMSP)): ~1860 nM
O=C(O)c1cccc(O)c1O [2,3-dihydroxybenzoic acid] | no competitor activity | no competitor activity | –
CCCCCCCCCCCCCCCCO [hexadecanol] | no competitor activity | no competitor activity | –
B1 | – | – | Binding of lectin to 24 kDa MSP (in words) (24 kDa MSP): lack of binding; Binding of lectin to 30 kDa MSP (in words) (30 kDa MSP): lack of binding
